According to ChEMBL document CHEMBL4334435, “A focused structure-activity relationship study of psoralen-based immunoproteasome inhibitors” (Medchemcomm, 2019):
Activity calls are given as the source filed them. No cut-off for these calls is given here.

Legend:
[1] = molecular target: T1, Proteasome subunit beta type-10 (Homo sapiens, UniProt P40306); experiment: Inhibition of human immunoproteasome beta 2i subunit using Boc-LRR-AMC as substrate preincubated for 30 mins followed by substrate addition measured for 120 mins by fluorescence based assay
T1 sequence (P40306 whole entry): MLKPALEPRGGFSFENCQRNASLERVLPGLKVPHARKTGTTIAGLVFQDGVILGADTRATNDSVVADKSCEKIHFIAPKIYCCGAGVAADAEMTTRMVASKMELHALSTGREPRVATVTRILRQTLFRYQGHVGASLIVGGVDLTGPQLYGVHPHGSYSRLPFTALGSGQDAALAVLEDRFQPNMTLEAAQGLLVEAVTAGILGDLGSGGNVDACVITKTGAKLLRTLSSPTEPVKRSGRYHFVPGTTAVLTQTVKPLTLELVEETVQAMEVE

[2] = molecular target: T2, Proteasome Macropain subunit MB1 (Homo sapiens, UniProt P28074); experiment: Inhibition of human constitutive proteasome beta 5 subunit at 10 uM using Suc-LLVY-AMC as substrate preincubated for 30 mins followed by substrate addition measured for 120 mins by fluorescence based assay; conditions: 2 h
T2 sequence (P28074 whole entry): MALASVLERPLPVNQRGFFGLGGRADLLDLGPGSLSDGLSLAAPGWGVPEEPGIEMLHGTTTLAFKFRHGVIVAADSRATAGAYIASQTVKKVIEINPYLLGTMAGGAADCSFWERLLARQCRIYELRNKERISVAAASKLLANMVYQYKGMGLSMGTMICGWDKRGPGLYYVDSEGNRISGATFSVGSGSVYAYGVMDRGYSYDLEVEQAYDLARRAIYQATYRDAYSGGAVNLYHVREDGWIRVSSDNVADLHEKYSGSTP
Outline: (§1)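 Purified human immunoproteasome or constitutive proteasome subunit activities measured with fluorogenic substrates in presence of 10 μM compound; reported as residual activity.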

[3] = molecular target: T3, Proteasome subunit beta type-9 (Homo sapiens) (UniProt P28065); experiment: Inhibition of human immunoproteasome beta 1i subunit at 10 uM using Ac-PAL-AMC as substrate preincubated for 30 mins followed by substrate addition measured for 120 mins by fluorescence based assay; outline: as §1
T3 sequence (whole entry): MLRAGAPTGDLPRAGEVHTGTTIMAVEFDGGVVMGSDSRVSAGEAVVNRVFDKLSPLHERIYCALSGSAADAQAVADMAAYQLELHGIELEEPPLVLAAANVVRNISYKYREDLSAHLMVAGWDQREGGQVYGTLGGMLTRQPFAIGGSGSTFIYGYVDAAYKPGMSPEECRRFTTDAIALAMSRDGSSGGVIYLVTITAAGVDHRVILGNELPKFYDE

[4] = molecular target: T4, Proteasome subunit beta type-10 (Homo sapiens) (UniProt P40306); experiment: Inhibition of human immunoproteasome beta 2i subunit at 10 uM using Boc-LRR-AMC as substrate preincubated for 30 mins followed by substrate addition measured for 120 mins by fluorescence based assay; outline: as §1
T4 sequence (whole entry): T1 sequence (P40306 whole entry)

[5] = molecular target: T5, Proteasome subunit beta type-8 (Homo sapiens, UniProt P28062); experiment: Inhibition of human immunoproteasome beta 5i subunit using Suc-LLVY-AMC as substrate preincubated for 30 mins followed by substrate addition and measured for 120 mins by fluorescence based assay
T5 sequence (P28062 whole entry): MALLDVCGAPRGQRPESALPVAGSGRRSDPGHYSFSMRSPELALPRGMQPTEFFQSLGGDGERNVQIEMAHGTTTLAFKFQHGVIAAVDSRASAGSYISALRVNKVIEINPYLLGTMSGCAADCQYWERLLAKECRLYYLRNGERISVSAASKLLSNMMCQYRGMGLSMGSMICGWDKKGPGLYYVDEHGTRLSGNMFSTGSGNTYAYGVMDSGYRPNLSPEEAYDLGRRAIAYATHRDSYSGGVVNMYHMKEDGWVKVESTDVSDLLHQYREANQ

[6] = molecular target: T6, Proteasome subunit beta type-9 (Homo sapiens, UniProt P28065); experiment: Inhibition of human immunoproteasome beta 1i subunit using Ac-PAL-AMC as substrate preincubated for 30 mins followed by substrate addition measured for 120 mins by fluorescence based assay
T6 sequence (P28065 whole entry): T3 sequence (whole entry)

[7] = molecular target: T2, Proteasome Macropain subunit MB1; experiment: Inhibition of human constitutive proteasome beta 5 subunit using Suc-LLVY-AMC as substrate preincubated for 30 mins followed by substrate addition measured for 120 mins by fluorescence based assay
[8] = molecular target: T7, Proteasome subunit beta type-8 (Homo sapiens) (UniProt P28062); experiment: Inhibition of 26S immunoproteasome beta 5 chymotrypsin-like activity in human HeLa intact cells using […] as substrate after 2 hrs by luciferase based assay; type: cell-based
T7 sequence (whole entry): T5 sequence (P28062 whole entry)

PBMC [9] = experiment: Inhibition of LPS-induced IL-1beta production in human PBMC at 10 uM preincubated for 1 hr followed by LPS addition and measured after 24 hrs by cytometric bead array-based FACS analysis; type: functional, cell-based
PBMC [10] = experiment: Inhibition of LPS-induced IL-8 production in human PBMC at 10 uM preincubated for 1 hr followed by LPS addition and measured after 24 hrs by cytometric bead array-based FACS analysis; type: functional, cell-based
PBMC [11] = experiment: Inhibition of LPS-induced IL-10 secretion in human PBMC at 10 uM preincubated for 1 hr followed by LPS addition and measured after 24 hrs by cytometric bead array-based FACS analysis; type: functional, cell-based
PBMC [12] = experiment: Inhibition of LPS-induced IL-12p70 production in human PBMC at 10 uM preincubated for 1 hr followed by LPS addition and measured after 24 hrs by cytometric bead array-based FACS analysis; type: functional, cell-based
[13] = molecular target: T7, Proteasome subunit beta type-8 (Homo sapiens); experiment: Time-dependent inhibition of human immunoproteasome beta 5i subunit assessed as increase in IC50 value using Suc-LLVY-AMC as substrate co-incubated with substrate without preincubation by fluorescence based analysis relative to 30 mins preincubated compound-treated control
Outline: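 IC50 against immunoproteasome beta5i (Suc-LLVY-AMC) determined without pre-incubating compound with enzyme before substrate addition, compared against pre-incubated assay.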

PBMC [14] = experiment: Inhibition of LPS-induced TNFalpha production in human PBMC at 10 uM preincubated for 1 hr followed by LPS addition and measured after 24 hrs by cytometric bead array-based FACS analysis; type: functional, cell-based
[15] = molecular target: T7, Proteasome subunit beta type-8 (Homo sapiens); experiment: Irreversible inhibition of human immunoproteasome beta 5i subunit assessed as recovery of enzyme activity at 1060 nM using Suc-LLVY-AMC as substrate preincubated for 30 mins followed by 100-fold diluted substrate addition by rapid dilution assay relative to control; set-up: scale not given: the % may be the effect or the level left
[16] = molecular target: T7, Proteasome subunit beta type-8 (Homo sapiens); experiment: Inhibition of 26S immunoproteasome beta 5 chymotrypsin-like activity in human THP-1 intact cells using […] as substrate after 2 hrs by luciferase based assay; type: cell-based
[17] = molecular target: T7, Proteasome subunit beta type-8 (Homo sapiens); experiment: Inhibition of 20S immunoproteasome beta 5 chymotrypsin-like activity in human HeLa cell lysates using Suc-LLVY-AMC as substrate preincubated for 30 mins followed by substrate addition and measured for 90 mins by fluorescence based assay; type: subcellular; conditions: Lysate
Outline: (§2)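 Compounds incubated with cell lysates (HeLa: predominantly constitutive proteasome; THP-1: high immunoproteasome) and beta5 activity read with fluorogenic Suc-LLVY-AMC; IC50 determined.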

[18] = molecular target: T5, Proteasome subunit beta type-8; experiment: Inhibition of 20S immunoproteasome beta 5 chymotrypsin-like activity in human THP-1 cell lysates using Suc-LLVY-AMC as substrate preincubated for 30 mins followed by substrate addition and measured for 90 mins by fluorescence based assay; type: subcellular, Lysate; outline: as §2
PBMC [19] = experiment: Inhibition of LPS-induced IL-6 secretion in human PBMC at 10 uM preincubated for 1 hr followed by LPS addition and measured after 24 hrs by cytometric bead array-based FACS analysis; type: functional, cell-based
Homo sapiens = species on record: Homo sapiens; experiment: Selectivity ratio of IC50 for human constitutive proteasome beta 5 subunit to IC50 for human immunoproteasome beta 5i subunit
[20] = molecular target: T7, Proteasome subunit beta type-8 (Homo sapiens); experiment: Inhibition of human immunoproteasome beta 5i subunit using Suc-LLVY-AMC as substrate assessed as residual activity at 10 uM preincubated for 30 mins followed by substrate addition measured for 120 mins by fluorescence based assay relative to control; outline: as §1

Structure (SMILES) | IC50 [1] | inhibition (INH) [2] | inhibition [3] | inhibition [4] | IC50 [5] | IC50 [6] | IC50 [7] | other results
Cc1c(-c2nsc(=O)o2)c(=O)oc2cc3occ(C4CCCC4)c3cc12 | Nd(Insoluble) | Not Active | inactive | inactive | 264 nM | Nd(Insoluble) | Nd(Insoluble) | –
Cc1cccc(-c2coc3cc4oc(=O)c(-c5nsc(=O)o5)c(C)c4cc23)c1 | Nd(Insoluble) | Not Active | inactive | inactive | 365 nM | Nd(Insoluble) | Nd(Insoluble) | –
Cc1c(CCC(=O)ON2C(=O)CCC2=O)c(=O)oc2cc3occ(C4CCCCC4)c3cc12 | – | – | – | – | 1830 nM | – | – | –
Cc1c(-c2nsc(=O)o2)c(=O)oc2cc3occ(C4CCC4)c3cc12 | Nd(Insoluble) | Not Active | inactive | inactive | 433 nM | Nd(Insoluble) | Nd(Insoluble) | –
Cc1c(CC(=O)NCC#N)c(=O)oc2cc3occ(C4CCCCC4)c3cc12 | – | – | – | – | – | – | – | Activity [20]: 99%
Cc1c(CCC(=O)NCC#N)c(=O)oc2cc3occ(C4CCCCC4)c3cc12 | – | – | – | – | – | – | – | Activity [20]: 102%
Cc1c(-c2nsc(=O)o2)c(=O)oc2cc3occ(-c4ccc(Br)cc4)c3cc12 | Nd(Insoluble) | Not Active | inactive | inactive | 351 nM | Nd(Insoluble) | Nd(Insoluble) | –
COc1ccccc1-c1coc2cc3oc(=O)c(-c4nsc(=O)o4)c(C)c3cc12 | Nd(Insoluble) | Not Active | inactive | inactive | 227 nM | Nd(Insoluble) | Nd(Insoluble) | –
Cc1c(CC(=O)N(C)CC#N)c(=O)oc2cc3occ(C4CCCCC4)c3cc12 | – | – | – | – | – | – | – | Activity [20]: 101%
Cc1c(CC(=O)ON2C(=O)CCC2=O)c(=O)oc2cc3occ(C4CCCCC4)c3cc12 | – | – | – | – | – | – | – | Activity [20]: 62%
Cc1c(CCC(=O)N(C)CC#N)c(=O)oc2cc3occ(C4CCCCC4)c3cc12 | – | – | – | – | – | – | – | Activity [20]: 111%

Second part, led by results:

IC50 [1] | inhibition (INH) [2] | inhibition [3] | inhibition [4] | IC50 [5] | IC50 [6] | IC50 [7] | Structure (SMILES) | other results
Nd(Insoluble) | Not Active | inactive | inactive | 106 nM | Nd(Insoluble) | Nd(Insoluble) | Cc1c(-c2nsc(=O)o2)c(=O)oc2cc3occ(C4CCCCC4)c3cc12 | inhibition [8]: inactive; inhibition (PBMC [9]): inactive; inhibition (PBMC [10]): inactive; inhibition (PBMC [11]): Active; inhibition (PBMC [12]): inactive; inhibition [13]: Active; inhibition (PBMC [14]): inactive; Activity [15]: 22%; inhibition [16]: inactive; inhibition [17]: Active; IC50 [18]: 1010 nM; inhibition (PBMC [19]): Active
Nd(Insoluble) | Not Active | inactive | inactive | 174 nM | Nd(Insoluble) | Nd(Insoluble) | CCc1ccc(-c2coc3cc4oc(=O)c(-c5nsc(=O)o5)c(C)c4cc23)cc1 | inhibition [8]: inactive; inhibition (PBMC [9]): inactive; inhibition (PBMC [10]): inactive; inhibition (PBMC [11]): Active; inhibition (PBMC [12]): inactive; inhibition [13]: Active; inhibition (PBMC [14]): inactive; inhibition [16]: inactive; inhibition [17]: Active; IC50 [18]: 1530 nM; inhibition (PBMC [19]): Active
– | – | – | – | 13 nM | – | – | Cc1c(-c2nsc(=O)o2)c(=O)oc2cc3occ(-c4ccccc4)c3cc12 | Ratio IC50 (Homo sapiens): 80
Nd(Insoluble) | Not Active | inactive | inactive | 226 nM | Nd(Insoluble) | Nd(Insoluble) | COc1cccc(-c2coc3cc4oc(=O)c(-c5nsc(=O)o5)c(C)c4cc23)c1 | –
Nd(Insoluble) | Not Active | inactive | inactive | 141 nM | Nd(Insoluble) | Nd(Insoluble) | Cc1c(-c2nsc(=O)o2)c(=O)oc2cc3occ(-c4cccs4)c3cc12 | inhibition [13]: Active
Nd(Insoluble) | Not Active | inactive | inactive | 200 nM | Nd(Insoluble) | Nd(Insoluble) | Cc1c(-c2nsc(=O)o2)c(=O)oc2cc3occ(-c4ccc(F)cc4)c3cc12 | –
